Calls of active or inactive are those of the source. The calls are words filed in the database; no cut-off is given here.
Legend:
[1] = Clearance in rhesus monkey; assay type: ADME, organism-based, Macaca mulatta; settings: in vivo
[2] = molecular target: Voltage-gated inwardly rectifying potassium channel KCNH2 (Homo sapiens, UniProt Q12809); test: Inhibition of human ERG
[3] = molecular target: T1, Muscarinic acetylcholine receptor M2 (Homo sapiens) (UniProt P08172); test: Agonist activity at human muscarinic M2 receptor expressed in CHONFAT cells assessed as increase in acetylcholine-induced calcium mobilization at 10 uM preincubated for 4 mins measured after 1 hr by FLIPR assay; assay type: functional, cell-based
T1 sequence (whole entry): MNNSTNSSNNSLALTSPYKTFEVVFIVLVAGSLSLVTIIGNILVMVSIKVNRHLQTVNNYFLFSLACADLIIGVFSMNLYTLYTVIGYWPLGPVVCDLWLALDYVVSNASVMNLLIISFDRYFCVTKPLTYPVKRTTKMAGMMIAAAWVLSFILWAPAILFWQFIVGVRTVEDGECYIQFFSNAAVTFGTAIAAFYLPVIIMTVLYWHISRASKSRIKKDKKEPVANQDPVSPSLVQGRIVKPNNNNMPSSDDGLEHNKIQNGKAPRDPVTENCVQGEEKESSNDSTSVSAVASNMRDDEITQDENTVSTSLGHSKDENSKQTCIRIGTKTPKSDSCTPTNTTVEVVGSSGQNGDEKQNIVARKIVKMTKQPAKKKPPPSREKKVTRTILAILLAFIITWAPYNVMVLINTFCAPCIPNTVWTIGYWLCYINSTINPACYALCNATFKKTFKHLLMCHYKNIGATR
Method in brief: (§1)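 CHO-NFAT cells expressing the named muscarinic receptor (human M1–M4; rhesus, dog or rat M1 in CHO-K1) were plated at 25,000 cells/well and grown overnight at 37 °C, 6% CO2. Cells were loaded with 1 μM Fluo-4AM for 1 h, washed, and preincubated 4 min with serially diluted compound (final DMSO 0.67%). They were then stimulated 4 min with an EC20 of ACh, and Ca2+ flux was read by FLIPR384.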

[4] = Metabolic stability in monkey NADPH-fortified hepatic microsomes assessed as oxidative metabolism; assay type: ADME, Macaca mulatta, Liver; settings: rhesus monkey
Method in brief: (§2)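 Compound incubated with NADPH-fortified hepatic microsomes from rat, dog, monkey or human. Oxidative metabolism monitored.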

Mus musculus = test: Antiamnesic activity against scopolamine-induced dementia in ip dosed B6SJL mouse assessed as increase in freezing behavior after 24 hrs; assay type: functional, organism-based
Method in brief: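 Male B6SJL mice, 10 weeks old and naive (n = 12–16/group), were given compound IP in 5% beta-cyclodextrin and/or scopolamine 0.3 mg/kg in 0.9% saline 30 min before training. Training was 2 tone (3 kHz, 85 dB, 30 s)–footshock (0.5 mA, 1 s) pairings 2 min apart. Freezing in the same chamber was video-scored 24 h later.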

[5] = Oral bioavailability in rat at 3 mg/kg; assay type: ADME, organism-based; settings: in vivo
Method in brief: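 Rats (n = 2) dosed orally at 3 mg/kg and IV at 1 mg/kg. Interanimal variability under 20% for all values.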

[6] = Metabolic stability in human NADPH-fortified hepatic microsomes assessed as oxidative metabolism; assay type: ADME, Liver; method in brief: as §2
[7] = Agonist activity at dog muscarinic M1 receptor expressed in CHOK1 cells assessed as potentiation of acetylcholine-induced calcium mobilization preincubated for 4 mins measured after 1 hr by FLIPR assay; assay type: functional, Canis lupus familiaris, CHO-K1; method in brief: as §1
[8] = Oral bioavailability in dog at 3 mg/kg; assay type: ADME, organism-based, Canis lupus familiaris; settings: in vivo
Method in brief: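 Dog PK, n = 2 animals. Given orally at 3 mg/kg and intravenously at 1 mg/kg. Interanimal variability under 20% for all values.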

[9] = molecular target: T2, Muscarinic acetylcholine receptor M1 (Rattus norvegicus) (UniProt P08482); test: Agonist activity at rat muscarinic M1 receptor expressed in CHOK1 cells assessed as potentiation of acetylcholine-induced calcium mobilization preincubated for 4 mins measured after 1 hr by FLIPR assay; assay type: functional, cell-based; settings: CHO-K1; method in brief: as §1
T2 sequence (whole entry): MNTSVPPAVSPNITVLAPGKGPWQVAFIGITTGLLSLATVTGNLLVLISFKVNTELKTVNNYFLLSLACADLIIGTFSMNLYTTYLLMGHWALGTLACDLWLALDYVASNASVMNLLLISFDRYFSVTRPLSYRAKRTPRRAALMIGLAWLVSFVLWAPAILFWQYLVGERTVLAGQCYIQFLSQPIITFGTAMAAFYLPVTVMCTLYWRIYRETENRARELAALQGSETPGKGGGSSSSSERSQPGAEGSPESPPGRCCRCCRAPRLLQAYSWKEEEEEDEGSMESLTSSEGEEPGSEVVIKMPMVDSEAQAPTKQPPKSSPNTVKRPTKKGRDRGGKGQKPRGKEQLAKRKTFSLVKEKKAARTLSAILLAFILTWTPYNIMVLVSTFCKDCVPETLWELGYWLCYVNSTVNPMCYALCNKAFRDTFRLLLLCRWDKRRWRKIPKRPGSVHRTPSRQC

[10] = Lipophilicity, log P of the compound; assay type: physicochemical; settings: octanol/water

Sequence of Voltage-gated inwardly rectifying potassium channel KCNH2 (Q12809 whole entry): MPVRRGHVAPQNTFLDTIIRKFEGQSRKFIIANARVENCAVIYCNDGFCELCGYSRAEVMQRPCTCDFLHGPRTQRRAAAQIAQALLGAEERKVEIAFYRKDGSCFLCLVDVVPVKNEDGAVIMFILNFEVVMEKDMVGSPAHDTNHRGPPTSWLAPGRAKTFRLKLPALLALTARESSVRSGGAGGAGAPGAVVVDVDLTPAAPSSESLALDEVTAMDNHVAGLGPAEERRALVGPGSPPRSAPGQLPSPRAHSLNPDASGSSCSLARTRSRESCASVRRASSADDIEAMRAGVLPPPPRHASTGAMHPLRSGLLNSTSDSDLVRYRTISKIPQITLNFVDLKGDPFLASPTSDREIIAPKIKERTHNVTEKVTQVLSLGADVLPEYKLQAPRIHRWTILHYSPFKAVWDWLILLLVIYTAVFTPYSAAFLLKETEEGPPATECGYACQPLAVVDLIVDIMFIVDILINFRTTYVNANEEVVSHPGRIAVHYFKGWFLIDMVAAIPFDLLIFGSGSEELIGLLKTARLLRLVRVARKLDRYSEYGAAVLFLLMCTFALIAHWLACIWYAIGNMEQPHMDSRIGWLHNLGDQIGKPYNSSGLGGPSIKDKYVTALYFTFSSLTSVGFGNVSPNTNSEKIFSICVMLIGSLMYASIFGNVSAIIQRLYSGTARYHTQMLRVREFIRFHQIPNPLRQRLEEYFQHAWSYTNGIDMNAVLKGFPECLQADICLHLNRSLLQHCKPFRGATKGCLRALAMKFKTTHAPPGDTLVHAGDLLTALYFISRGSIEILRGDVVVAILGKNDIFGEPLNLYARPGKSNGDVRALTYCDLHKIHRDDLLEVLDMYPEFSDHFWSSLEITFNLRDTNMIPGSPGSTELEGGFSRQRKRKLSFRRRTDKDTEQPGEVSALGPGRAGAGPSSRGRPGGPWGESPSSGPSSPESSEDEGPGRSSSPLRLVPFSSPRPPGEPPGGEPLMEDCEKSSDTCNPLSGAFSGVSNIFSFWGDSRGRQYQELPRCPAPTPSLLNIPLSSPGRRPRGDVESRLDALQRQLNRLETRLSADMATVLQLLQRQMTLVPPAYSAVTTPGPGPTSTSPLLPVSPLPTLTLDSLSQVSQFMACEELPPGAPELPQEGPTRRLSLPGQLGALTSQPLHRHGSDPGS

## N#CC1(c2ccccn2)CCN(Cc2cc(C(=O)O)c(=O)n3ccccc23)CC1 [MSD-M1PAM]
[1]
  clearance: 17 mL/min/kg
[2]
  IC50: > 30 µM
[3]
  Activity: inactive
[4]
  Stability: Stable
Mus musculus
  Activity: Dose-dependent effect
[5]
  bioavailability: 68%
[6]
  Stability: Stable
[7]
  IP: 100 nM
[8]
  bioavailability: 62%
[9]
  IP: 89 nM
[10]
  logP: 0.15

Source: ChEMBL document CHEMBL1799933, “Discovery of a selective allosteric M1 receptor modulator with suitable development properties based on a quinolizidinone carboxylic acid scaffold” (J Med Chem, 2011)
